ChEMBL document CHEMBL3046018, “Design, syntheses and 3D-QSAR studies of novel N-phenyl pyrrolidin-2-ones and N-phenyl-1H-pyrrol-2-ones as protoporphyrinogen oxidase inhibitors” (Bioorg Med Chem, 2010)

What was measured:
Setaria viridis = assay: Herbicidal activity against Setaria viridis assessed as growth inhibition at 150 g ai/ha using post-emergence protocol under greenhouse conditions measured 15 days after compound treatment; format: functional; settings: 360 h, read-out: GI
Procedure, shortened: (§1)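 Grass weeds were grown in pots in the greenhouse and sprayed post-emergence at the 1-leaf stage. The spray was formulation concentrate diluted in water. Soil was clay, pH 6.5, 1.6% organic matter, 37.3% clay particles, CEC 12.1 mol/kg. The g.ai/ha rate was active ingredient over pot surface area. Controls were untreated and DMF-treated seedlings.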

Eclipta prostrata = assay: Herbicidal activity against Eclipta prostrata assessed as growth inhibition at 150 g ai/ha using post-emergence protocol under greenhouse conditions measured 15 days after compound treatment; format: functional; settings: 360 h, read-out: GI
Procedure, shortened: (§2)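 Post-emergence greenhouse spray on pot-grown broadleaf weeds at the 2-leaf stage. Formulation concentrates were diluted with water. Soil was clay, pH 6.5, 1.6% organic matter, 37.3% clay particles, CEC 12.1 mol/kg. The rate was total active ingredient divided by pot surface area. Untreated seedlings and DMF-treated seedlings served as controls.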

Digitaria sanguinalis = assay: Herbicidal activity against Digitaria sanguinalis (hairy crabgrass) assessed as growth inhibition at 150 g ai/ha using post-emergence protocol under greenhouse conditions measured 15 days after compound treatment; format: functional; settings: 360 h, read-out: GI; procedure, shortened: as §1
Echinochloa crus-galli = assay: Herbicidal activity against Echinochloa crus-galli (barnyard grass) assessed as growth inhibition at 150 g ai/ha using post-emergence protocol under greenhouse conditions measured 15 days after compound treatment; format: functional; settings: 360 h, read-out: GI; procedure, shortened: as §1
[1] = biological target: T1, Protoporphyrinogen oxidase (Homo sapiens, UniProt P50336); assay: Inhibition of Homo sapiens (human) protoporphyrinogen oxidase; settings: read-out: Ki
T1 sequence (P50336 whole entry): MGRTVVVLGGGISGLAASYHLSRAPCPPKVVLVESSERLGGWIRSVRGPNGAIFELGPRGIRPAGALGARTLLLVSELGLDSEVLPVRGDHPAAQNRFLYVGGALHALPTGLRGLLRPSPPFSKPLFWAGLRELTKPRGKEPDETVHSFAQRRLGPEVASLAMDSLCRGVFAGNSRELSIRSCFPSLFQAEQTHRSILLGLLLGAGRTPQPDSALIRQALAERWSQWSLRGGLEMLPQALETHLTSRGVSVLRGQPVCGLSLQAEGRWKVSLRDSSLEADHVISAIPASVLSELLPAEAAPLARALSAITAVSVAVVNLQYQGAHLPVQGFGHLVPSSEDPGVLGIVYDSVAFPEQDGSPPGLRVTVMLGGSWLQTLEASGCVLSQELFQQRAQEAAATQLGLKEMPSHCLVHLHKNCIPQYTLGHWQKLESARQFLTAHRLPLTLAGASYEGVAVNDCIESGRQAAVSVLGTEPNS

Brassica juncea = assay: Herbicidal activity against Brassica juncea assessed as growth inhibition at 150 g ai/ha using post-emergence protocol under greenhouse conditions measured 15 days after compound treatment; format: functional; settings: 360 h, read-out: GI; procedure, shortened: as §2
Chenopodium album = assay: Herbicidal activity against Chenopodium album assessed as growth inhibition at 150 g ai/ha using post-emergence protocol under greenhouse conditions measured 15 days after compound treatment; format: functional; settings: 360 h, read-out: GI; procedure, shortened: as §2
Amaranthus retroflexus = assay: Herbicidal activity against Amaranthus retroflexus assessed as growth inhibition at 150 g ai/ha using post-emergence protocol under greenhouse conditions measured 15 days after compound treatment; format: functional; settings: 360 h, read-out: GI; procedure, shortened: as §2

| Ki [1] [nM] | Structure (SMILES) | inhibition of growth at 150 g/ha (Setaria viridis) [%] | inhibition of growth at 150 g/ha (Eclipta prostrata) [%] | inhibition of growth at 150 g/ha (Digitaria sanguinalis) [%] | inhibition of growth at 150 g/ha (Echinochloa crus-galli) [%] | inhibition of growth at 150 g/ha (Brassica juncea) [%] | inhibition of growth at 150 g/ha (Chenopodium album) [%] | inhibition of growth at 150 g/ha (Amaranthus retroflexus) [%] |
| --- | --- | --- | --- | --- | --- | --- | --- | --- |
| 200 | CCOc1cc(N2CC3=C(CCCC3)C2=O)c(F)cc1Cl | > 80 | 50 | > 80 | > 80 | 50 | 100 | > 80 |
| 19300 | O=C1C2=C(CCCC2)C(O)N1c1cc(O)c(Br)cc1F (configuration not stated) | < 50 | 50 | 50 | < 50 | < 50 | 50 | 50 |
| 780 | O=C1C2=C(CCCC2)C(O)N1c1cc(OCc2cccc(F)c2)c(Cl)cc1F (configuration not stated) | < 50 | 50 | 50 | < 50 | 50 | 50 | > 80 |

Continued, molecule first:

| Structure (SMILES) | Ki [1] [nM] | inhibition of growth at 150 g/ha (Setaria viridis) [%] | inhibition of growth at 150 g/ha (Eclipta prostrata) [%] | inhibition of growth at 150 g/ha (Digitaria sanguinalis) [%] | inhibition of growth at 150 g/ha (Echinochloa crus-galli) [%] | inhibition of growth at 150 g/ha (Brassica juncea) [%] | inhibition of growth at 150 g/ha (Chenopodium album) [%] | inhibition of growth at 150 g/ha (Amaranthus retroflexus) [%] |
| --- | --- | --- | --- | --- | --- | --- | --- | --- |
| CCOc1cc(N2CC3=C(CCCC3)C2=O)c(Cl)cc1Cl | 670 | < 50 | 50 | < 50 | < 50 | < 50 | 50 | 50 |
| CCCOc1cc(N2CC3=C(CCCC3)C2=O)c(Cl)cc1Cl | 300 | < 50 | < 50 | < 50 | < 50 | < 50 | < 50 | > 80 |
| CCCOc1cc(N2CC3=C(CCCC3)C2=O)c(F)cc1Cl | 95 | > 80 | 100 | > 80 | > 80 | > 80 | 100 | > 80 |
| C=CCOc1cc(N2CC3=C(CCCC3)C2=O)c(F)cc1Cl | 120 | > 80 | 100 | > 80 | > 80 | > 80 | 100 | 100 |
| COc1cc(N2C(=O)C3CCCCC3C2=O)c(F)cc1Cl (configuration not stated) | 8220 | 50 | 50 | 50 | 50 | 50 | < 50 | 100 |
| CCOC(=O)COc1cc(N2C(=O)C3CCCCC3C2=O)c(F)cc1Cl (configuration not stated) | 15200 | < 50 | < 50 | < 50 | < 50 | < 50 | < 50 | < 50 |
